# Measurements published in article PMC5035790 (Annals of Oncology, 2016).
# Marks after values point to notes of the source that are not given here.
# Legend:
# Assay type in all cases: in vivo, human
# [1] = Plasma pharmacokinetics of copanlisib
# [2] = Blood pressure monitoring after infusion
# [3] = system: non-Hodgkin's lymphoma; assay: Tumor response by International Working Group response criteria for lymphoma; settings: follicular lymphoma (FL), six patients
# Procedure, shortened: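 NHL expansion cohort (follicular lymphoma and DLBCL) received 0.8 mg/kg as a 1-h IV infusion on days 1, 8 and 15 of each 28-day cycle, continued until progression or unfavourable risk:benefit. Response was judged by investigator assessment using International Working Group lymphoma criteria.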
# [4] = cycle 1 day 1, NHL expansion, 0.8 mg/kg, n=9, value (range)
# [5] = cycle 1 day 1, diabetic expansion, 0.4 mg/kg, n=6, value (range)
# [6] = cycle 1 day 1, solid tumors expansion, 0.8 mg/kg, n=25, value (range)
# [7] = human, plasma, intravenous, 0.8 mg/kg
compound,measurement,setting,value
"COc1c(OCCCN2CCOCC2)ccc2c1N=C(NC(=O)c1cnc(N)nc1)N1CCN=C21 [copanlisib, Copanlisib]",coefficients of variation of Cmax and AUC(0–25),[1]; 0.1 to 1.2 mg/kg,30–50%
same,inter-patient variability of AUC,[1]; MTD 0.8 mg/kg,47%
same,terminal half-life,"[1]; MTD 0.8 mg/kg, coefficient of variation 43%",~38 h
same,Cmax levels of unbound copanlisib,[1]; at the MTD,~150 nM
same,dose dependence of Cmax and AUC(0–25),[1]; between 0.1 and 1.2 mg/kg,dose-proportionally
same,tlast,"[1]; cycle 1 day 1, MTD 0.8 mg/kg combined, n=7, value (range)",142.5 (25.0–194.2)^e h
same,Tmax,"[1]; cycle 1 day 1, MTD 0.8 mg/kg combined, n=34, value (range)",1.0 (0.5–3.0)^d h
same,Tmax,[1]; [4],1.0 (0.5–1.0) h
same,tlast,[1]; [4],167.0 (47.3–191.9) h
same,tlast,"[1]; cycle 1 day 1, cohort 1, 0.1 mg/kg, n=1, individual data",48.6 h
same,tlast,"[1]; cycle 1 day 1, cohort 2, 0.2 mg/kg, n=3, value (range)",48.4 (25.0–49.0) h
same,tlast,"[1]; cycle 1 day 1, cohort 3, 0.4 mg/kg, n=2, range",167.8 to 170.2 h
same,tlast,"[1]; cycle 1 day 1, cohort 4, 0.8 mg/kg, n=7, value (range)",142.5 (25.0–192.0) h
same,tlast,"[1]; cycle 1 day 1, cohort 5, 1.2 mg/kg, n=2, range","29.3–167.2^b,c h"
same,Tmax,[1]; [5],1.0 (1.0–1.2) h
same,tlast,[1]; [5],49.0 (48.9–167.4) h
same,Tmax,[1]; [6],1.0 (0.5–3.0) h
same,tlast,[1]; [6],118.5 (46.4–194.2) h
same,Tmax,"[1]; cycle 1 day 15, MTD 0.8 mg/kg combined, n=36, value (range)",1.0 (0.5–1.3)^m h
same,Tmax,"[1]; cycle 1 day 15, solid tumors expansion, 0.8 mg/kg, n=22, value (range)",1.0 (0.5–1.3)^l h
same,accumulation after once-weekly administration,[1]; days 1 and 15,no accumulation
same,concentration at 1 week,"[1]; human, blood, intravenous, 0.8 mg/kg",1.6 nM
same,AUC(0-t),"[1]; human, plasma, intravenous, 0.1 mg/kg, AUC(0–25), cycle 1 day 1, cohort 1, 0.1 mg/kg, n=1, individual data",170 ng·h/mL
same,AUC(0-t),"[1]; human, plasma, intravenous, 0.1 mg/kg, AUC(0–25), cycle 1 day 15, cohort 1, 0.1 mg/kg, n=1, individual data",175 ng·h/mL
same,AUC(0-t),"[1]; human, plasma, intravenous, 0.1 mg/kg, AUC(0–tlast), cycle 1 day 1, cohort 1, 0.1 mg/kg, n=1, individual data",254 ng·h/mL
same,Cmax,"[1]; human, plasma, intravenous, 0.1 mg/kg, cycle 1 day 1, cohort 1, 0.1 mg/kg, n=1, individual data",32.9 ng/mL
same,Cmax,"[1]; human, plasma, intravenous, 0.1 mg/kg, cycle 1 day 15, cohort 1, 0.1 mg/kg, n=1, individual data",37.6 ng/mL
same,Tmax,"[1]; human, plasma, intravenous, 0.1 mg/kg, tmax, cycle 1 day 1, cohort 1, 0.1 mg/kg, n=1, individual data",0.5 h
same,Tmax,"[1]; human, plasma, intravenous, 0.2 mg/kg",1 h
same,AUC(0-t),"[1]; human, plasma, intravenous, 0.2 mg/kg, AUC(0–25), cycle 1 day 1, cohort 2, 0.2 mg/kg, n=3, geometric mean (%CV)",384 ng·h/mL
same,AUC(0-t),"[1]; human, plasma, intravenous, 0.2 mg/kg, AUC(0–25), cycle 1 day 15, cohort 2, 0.2 mg/kg, n=3, geometric mean (%CV)",453 ng·h/mL
same,AUC(0-t),"[1]; human, plasma, intravenous, 0.2 mg/kg, AUC(0–tlast), cycle 1 day 1, cohort 2, 0.2 mg/kg, n=3, geometric mean (%CV)",472 ng·h/mL
same,Cmax,"[1]; human, plasma, intravenous, 0.2 mg/kg, cycle 1 day 1, cohort 2, 0.2 mg/kg, n=3, geometric mean (%CV)",79.8 ng/mL
same,Cmax,"[1]; human, plasma, intravenous, 0.2 mg/kg, cycle 1 day 15, cohort 2, 0.2 mg/kg, n=3, geometric mean (%CV)",89.4 ng/mL
same,Tmax,"[1]; human, plasma, intravenous, 0.2 mg/kg, tmax, cycle 1 day 1, cohort 2, 0.2 mg/kg, n=3, value (range)",1.1 h
same,Tmax,"[1]; human, plasma, intravenous, 0.4 mg/kg",1 h
same,AUC(0-t),"[1]; human, plasma, intravenous, 0.4 mg/kg, AUC(0–25), cycle 1 day 1, cohort 3, 0.4 mg/kg, n=2, range",348 to 556 ng·h/mL
same,AUC(0-t),"[1]; human, plasma, intravenous, 0.4 mg/kg, AUC(0–25), cycle 1 day 1, diabetic expansion, 0.4 mg/kg, n=6, geometric mean (%CV)",607 ng·h/mL
same,AUC(0-t),"[1]; human, plasma, intravenous, 0.4 mg/kg, AUC(0–25), cycle 1 day 15, cohort 3, 0.4 mg/kg, n=2, range",324 to 803 ng·h/mL
same,AUC(0-t),"[1]; human, plasma, intravenous, 0.4 mg/kg, AUC(0–25), cycle 1 day 15, diabetic expansion, 0.4 mg/kg, n=6, geometric mean (%CV)",687 ng·h/mL
same,AUC(0-t),"[1]; human, plasma, intravenous, 0.4 mg/kg, AUC(0–tlast), cycle 1 day 1, cohort 3, 0.4 mg/kg, n=2, range",722 to 1450 ng·h/mL
same,AUC(0-t),"[1]; human, plasma, intravenous, 0.4 mg/kg, AUC(0–tlast), cycle 1 day 1, diabetic expansion, 0.4 mg/kg, n=6, geometric mean (%CV)",1070 ng·h/mL
same,Cmax,"[1]; human, plasma, intravenous, 0.4 mg/kg, cycle 1 day 1, cohort 3, 0.4 mg/kg, n=2, range",143 to 144 ng/mL
same,Cmax,"[1]; human, plasma, intravenous, 0.4 mg/kg, cycle 1 day 1, diabetic expansion, 0.4 mg/kg, n=6, geometric mean (%CV)",138 ng/mL
same,Cmax,"[1]; human, plasma, intravenous, 0.4 mg/kg, cycle 1 day 15, cohort 3, 0.4 mg/kg, n=2, range",70.1 to 193 ng/mL
same,Cmax,"[1]; human, plasma, intravenous, 0.4 mg/kg, cycle 1 day 15, diabetic expansion, 0.4 mg/kg, n=6, geometric mean (%CV)",151 ng/mL
same,half-life,"[1]; human, plasma, intravenous, 0.4 mg/kg, t1/2, cycle 1 day 1, cohort 3, 0.4 mg/kg, n=1",60.6 h
same,half-life,"[1]; human, plasma, intravenous, 0.4 mg/kg, t1/2, cycle 1 day 1, diabetic expansion, 0.4 mg/kg, n=2, value (%)",34.4 h
same,Tmax,"[1]; human, plasma, intravenous, 0.4 mg/kg, tmax, cycle 1 day 1, cohort 3, 0.4 mg/kg, n=2, range",0.5 to 1.1 h
same,Tmax,"[1]; human, plasma, intravenous, 0.4 mg/kg, tmax, cycle 1 day 15, cohort 3, 0.4 mg/kg, n=2, range",0.5 to 1.1 h
same,Tmax,[1]; [7],1 h
same,concentration at 8 day of cycle 1,[1]; [7],4.92 ng/mL
same,AUC(0-t),"[1]; human, plasma, intravenous, 0.8 mg/kg, AUC(0–25), cycle 1 day 1, MTD 0.8 mg/kg combined, n=41, geometric mean (%CV)",1590 ng·h/mL
same,AUC(0-t),"[1]; human, plasma, intravenous, 0.8 mg/kg, AUC(0–25), cycle 1 day 1, NHL expansion, 0.8 mg/kg, n=9, geometric mean (%CV)",1350 ng·h/mL
same,AUC(0-t),"[1]; human, plasma, intravenous, 0.8 mg/kg, AUC(0–25), cycle 1 day 1, cohort 4, 0.8 mg/kg, n=7, geometric mean (%CV)",1600 ng·h/mL
same,AUC(0-t),"[1]; human, plasma, intravenous, 0.8 mg/kg, AUC(0–25), cycle 1 day 15, MTD 0.8 mg/kg combined, n=35, geometric mean (%CV)",1570 ng·h/mL
same,AUC(0-t),"[1]; human, plasma, intravenous, 0.8 mg/kg, AUC(0–25), cycle 1 day 15, NHL expansion, 0.8 mg/kg, n=8, geometric mean (%CV)",1760 ng·h/mL
same,AUC(0-t),"[1]; human, plasma, intravenous, 0.8 mg/kg, AUC(0–25), cycle 1 day 15, cohort 4, 0.8 mg/kg, n=6, geometric mean (%CV)",1480 ng·h/mL
same,AUC(0-t),"[1]; human, plasma, intravenous, 0.8 mg/kg, AUC(0–tlast), cycle 1 day 1, MTD 0.8 mg/kg combined, n=41, geometric mean (%CV)",2880 ng·h/mL
same,AUC(0-t),"[1]; human, plasma, intravenous, 0.8 mg/kg, AUC(0–tlast), cycle 1 day 1, NHL expansion, 0.8 mg/kg, n=9, geometric mean (%CV)",2710 ng·h/mL
same,AUC(0-t),"[1]; human, plasma, intravenous, 0.8 mg/kg, AUC(0–tlast), cycle 1 day 1, cohort 4, 0.8 mg/kg, n=7, geometric mean (%CV)",2940 ng·h/mL
same,Cmax,"[1]; human, plasma, intravenous, 0.8 mg/kg, cycle 1 day 1, MTD 0.8 mg/kg combined, n=41, geometric mean (%CV)",454 ng/mL
same,Cmax,"[1]; human, plasma, intravenous, 0.8 mg/kg, cycle 1 day 1, cohort 4, 0.8 mg/kg, n=7, geometric mean (%CV)",293 ng/mL
same,Cmax,"[1]; human, plasma, intravenous, 0.8 mg/kg, cycle 1 day 15, MTD 0.8 mg/kg combined, n=36, geometric mean (%CV)",463 ng/mL
same,Cmax,"[1]; human, plasma, intravenous, 0.8 mg/kg, cycle 1 day 15, NHL expansion, 0.8 mg/kg, n=8, geometric mean (%CV)",507 ng/mL
same,Cmax,"[1]; human, plasma, intravenous, 0.8 mg/kg, cycle 1 day 15, cohort 4, 0.8 mg/kg, n=6, geometric mean (%CV)",370 ng/mL
same,half-life,"[1]; human, plasma, intravenous, 0.8 mg/kg, t1/2, cycle 1 day 1, MTD 0.8 mg/kg combined, n=28, value (%)",38.2 h
same,half-life,"[1]; human, plasma, intravenous, 0.8 mg/kg, t1/2, cycle 1 day 1, NHL expansion, 0.8 mg/kg, n=8, value (%)",38.9 h
same,half-life,"[1]; human, plasma, intravenous, 0.8 mg/kg, t1/2, cycle 1 day 1, cohort 4, 0.8 mg/kg, n=4, value (%)",42.3 h
same,half-life,"[1]; human, plasma, intravenous, 0.8 mg/kg, t1/2, cycle 1 day 1, solid tumors expansion, 0.8 mg/kg, n=16, value (%)",36.9 h
same,half-life,"[1]; human, plasma, intravenous, 0.8 mg/kg, terminal half-life, MTD 0.8 mg/kg, coefficient of variation 43%",38.2 h
same,Tmax,"[1]; human, plasma, intravenous, 0.8 mg/kg, tmax, cycle 1 day 1, cohort 4, 0.8 mg/kg, n=7, value (range)",1.1 h
same,Tmax,"[1]; human, plasma, intravenous, 0.8 mg/kg, tmax, cycle 1 day 15, NHL expansion, 0.8 mg/kg, n=8, value (range)",0.8 h
same,AUC(0-t),"[1]; human, plasma, intravenous, 1.2 mg/kg, AUC(0–25), cycle 1 day 1, cohort 5, 1.2 mg/kg, n=2, range",2510 to 3820 ng·h/mL
same,AUC(0-t),"[1]; human, plasma, intravenous, 1.2 mg/kg, AUC(0–tlast), cycle 1 day 1, cohort 5, 1.2 mg/kg, n=2, range",4090 to 5230 ng·h/mL
same,Cmax,"[1]; human, plasma, intravenous, 1.2 mg/kg, cycle 1 day 1, cohort 5, 1.2 mg/kg, n=2, range",616 to 739 ng/mL
same,half-life,"[1]; human, plasma, intravenous, 1.2 mg/kg, t1/2, cycle 1 day 1, cohort 5, 1.2 mg/kg, n=1",33 h
same,Tmax,"[1]; human, plasma, intravenous, 1.2 mg/kg, tmax, cycle 1 day 1, cohort 5, 1.2 mg/kg, n=2, range",0.6 to 1.3 h
same,time of peak of post-infusion increase in blood pressure,[2]; in vivo,1 to 2 h
same,time to resolution of post-infusion increase in blood pressure,[2]; post-infusion,≤ 24 h
same,response rate,[3],100%
